According to ChEMBL document CHEMBL2034874, “5-acetyl-2-arylbenzimidazoles as antiviral agents. Part 4” (Eur J Med Chem, 2012):
pEC50: −log10 of the molar value.

What was measured:
[1] = Cytotoxicity against BHK21 cells by MTT assay; type: cell-based, Mesocricetus auratus; conditions: hamster, BHK-21 cells
Summary of the method: (§1)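 Mock-infected MDBK (6×10^5 cells/mL, MEM-E with 10% horse serum) or BHK (1×10^6 cells/mL, MEM-E with 10% FBS) cells incubated with serial compound dilutions at 37 °C and 5% CO2. Viability measured by MTT after 48–96 h. CC50 by linear regression against untreated controls.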

[2] = test system: Human immunodeficiency virus 1; assay: Antiviral activity against HIV1 3B infected in human MT4 cells assessed as inhibition of virus-induced cytopathogenicity after 4 days by MTT assay; type: functional, organism-based; conditions: Human immunodeficiency virus 1, 3B, MT4, 96 h
Summary of the method: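 MT-4 cells (1×10^4/well) in RPMI with serial compound dilutions, infected with HIV-1 IIIB at 100 CCID50 (m.o.i. 0.01). Viability measured by MTT after 4 days at 37 °C. EC50 for 50% protection from cytopathogenicity obtained by linear regression against untreated controls.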

[3] = Cytotoxicity against human MT4 cells after 96 hrs by MTT assay; type: cell-based
Summary of the method: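 Exponentially growing MT-4 cells seeded at 1×10^5 cells/mL in RPMI-1640 with 10% FBS and incubated with serial compound dilutions at 37 °C and 5% CO2. Viability measured by MTT after 96 h. CC50 by linear regression against untreated controls.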

[4] = test system: Coxsackievirus B5; assay: Antiviral activity against Coxsackie virus type B5 Ohio-1 ATCC VR-29 infected in african green monkey Vero-76 cells assessed as reduction in viral plaque after 3 days by crystal violet staining; type: functional, organism-based; conditions: Enterovirus B, Ohio-1 ATCC VR-29, Vero 76, 72 h
Summary of the method: (§2)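 Vero-76 monolayers (2×10^5 cells/well) infected for 2 h at 50–100 PFU/well. Unadsorbed virus removed. D-MEM with 1% inactivated FBS, 0.75% methylcellulose and serial compound dilutions added. Incubation at 37 °C for 3 days (CVB-5, HSV-1) or 5 days (RSV). Fixed and stained with 50% ethanol/0.8% crystal violet, then plaques counted. EC50 by linear regression versus untreated controls.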

[5] = test system: Yellow fever virus; assay: Antiviral activity against Yellow fever virus 17D infected in BHK21 cells assessed as inhibition of virus-induced cytopathogenicity after 3 to 4 days by MTT assay; type: functional, cell-based; conditions: BHK-21
[6] = Antiviral activity against BVDV1 NADL ATCC VR-534 infected in MDBK cells assessed as inhibition of virus-induced cytopathogenicity after 3 to 4 days by MTT assay; type: functional, cell-based, Bovine viral diarrhea virus 1-NADL; conditions: Bovine viral diarrhea virus isolates and strains, ATCC VR-534, MDBK
Summary of the method: (§3)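 BHK (5×10^4/well) or MDBK (3×10^4/well) cells grown to confluent monolayers overnight, infected at m.o.i. 0.01 in maintenance MEM-Earl with 0.5% inactivated FBS. Serially diluted compounds added after 1 h. Viability read by MTT after 3–4 days at 37 °C. Values are expressed as % of untreated controls, and EC50 is derived by linear regression. Duplicate samples.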

[7] = test system: Mammalian orthoreovirus 1; assay: Antiviral activity against Reovirus 1 3651 ATCC VR-214 infected in BHK21 cells assessed as inhibition of virus-induced cytopathogenicity after 3 to 4 days by MTT assay; type: functional, organism-based; conditions: Mammalian orthoreovirus 1, 3651 ATCC VR-214, BHK-21; summary of the method: as §3
[8] = test system: Poliovirus 1; assay: Antiviral activity against Polio virus type 1 strain sabin ATCC VR-1562 infected in african green monkey Vero-76 cells assessed as reduction in viral plaque after 2 days by crystal violet staining; type: functional, cell-based, Human poliovirus 1 strain Sabin; conditions: Enterovirus C, ATCC VR-1562, Vero 76, 48 h
[9] = Cytotoxicity against african green monkey Vero 76 cells after 48 to 96 hrs by MTT assay; type: cell-based; conditions: chlorocebus sabaeus
[10] = test system: Human alphaherpesvirus 1; assay: Antiviral activity against Herpes simplex virus type 1 KOS ATCC VR-1493 infected in african green monkey Vero-76 cells assessed as reduction in viral plaque after 3 days by crystal violet staining; type: functional, organism-based; conditions: Human alphaherpesvirus 1, KOS ATCC VR1493, Vero 76, 72 h; summary of the method: as §2
[11] = Cytotoxicity against MDBK cells after 48 to 96 hrs by MTT assay; type: cell-based, Bos taurus; conditions: cattle; summary of the method: as §1
[12] = test system: Vaccinia virus; assay: Antiviral activity against Vaccinia virus Elstree-Lister ATCC VR-1549 infected in african green monkey Vero-76 cells assessed as reduction in viral plaque after 3 days by crystal violet staining; type: functional, organism-based; conditions: Orthopoxvirus vaccinia, Elstree-Lister ATCC VR-1549, Vero 76, 72 h
[13] = test system: Vesicular stomatitis Indiana virus; assay: Antiviral activity against Vesicular stomatitis virus indiana ATCC VR-1540 infected in african green monkey Vero-76 cells assessed as reduction in viral plaque after 2 days by crystal violet staining; type: functional, organism-based; conditions: ATCC VR-1540, Vero 76, 48 h
[14] = Antiviral activity against Human respiratory syncytial virus A2 ATCC VR-1540 infected in african green monkey Vero-76 cells assessed as reduction in viral plaque after 5 days by crystal violet staining; type: functional, cell-based; conditions: ATCC VR-1540, Vero 76, 120 h; summary of the method: as §2

SMILES | CC50 [1] [µM] | pEC50 [2] | CC50 at 96 h [3] [µM] | pEC50 [4] | pEC50 [5] | pEC50 [6] | pEC50 [7] | pEC50 [8] | CC50 [9] [µM] | pEC50 [10] | CC50 [11] [µM] | pEC50 [12] | pEC50 [13] | pEC50 [14]
COc1ccc(-c2nc3cc(/C(C)=N/O)ccc3[nH]2)c(OC)c1OC | > 100 | < 4.29 | 51 | < 4.00 | < 4.00 | < 4.00 | < 4.00 | < 4.00 | > 100 | < 4.00 | > 100 | < 4.00 | – | –
C/C(=N\NC(N)=S)c1ccc2[nH]c(C3CCCCC3)nc2c1 | 24 | < 4.32 | 48 | < 4.00 | < 4.62 | 4.80 | – | < 4.00 | > 100 | – | > 100 | < 4.00 | < 4.00 | < 4.00
COc1ccc(-c2nc3cc(C(C)O)ccc3[nH]2)c(OC)c1OC (configuration not stated) | 60 | < 4.10 | 79 | < 4.00 | < 4.22 | < 4.22 | < 4.00 | < 4.00 | ≥ 100 | < 4.00 | 60 | < 4.00 | – | < 4.00
CC(=O)c1ccc2c(c1)nc(-c1ccc(C(F)(F)F)cc1)n2C1CCCCC1 | 33 | < 4.39 | 41 | < 4.46 | < 4.48 | 4.64 | < 4.48 | < 4.46 | 35 | < 4.46 | 52 | < 4.46 | < 4.46 | 4.70
COc1ccc(-c2nc3cc(C(C)O)ccc3[nH]2)c(OC)c1 (configuration not stated) | > 100 | < 4.00 | ≥ 100 | < 4.00 | < 4.00 | < 4.00 | < 4.00 | < 4.00 | > 100 | < 4.00 | > 100 | < 4.00 | < 4.00 | < 4.00
COc1ccc(-c2nc3cc(C(C)=O)ccc3[nH]2)c(OC)c1OC | > 100 | < 4.00 | > 100 | < 4.00 | < 4.00 | < 4.00 | < 4.00 | < 4.00 | > 100 | < 4.00 | > 100 | < 4.00 | < 4.00 | < 4.00
CC(=O)c1ccc2c(c1)nc(-c1ccc(Cl)cc1)n2C1CCCCC1 | > 100 | < 4.24 | 58 | < 4.00 | < 4.00 | 4.64 | < 4.00 | < 4.00 | > 100 | < 4.00 | > 100 | < 4.00 | < 4.00 | < 4.00
C/C(=N\NC(N)=S)c1ccc2c(c1)nc(-c1ccc(C(F)(F)F)cc1)n2C1CCCCC1 | > 100 | ≤ 4.52 | 30 | < 4.00 | < 4.00 | < 4.00 | < 4.00 | < 4.00 | > 100 | < 4.00 | > 100 | < 4.00 | < 4.00 | < 4.00
CC(=O)c1ccc2[nH]c(C3CCCCC3)nc2c1 | > 100 | < 4.00 | > 100 | 4.33 | < 4.00 | < 4.00 | < 4.00 | < 4.00 | > 100 | < 4.00 | > 100 | < 4.00 | < 4.00 | –
C/C(=N\NC(N)=S)c1ccc2c(c1)nc(-c1ccccn1)n2C1CCCCC1 | 24 | < 4.64 | 23 | < 4.70 | < 4.62 | 4.59 | – | < 4.70 | 20 | < 4.70 | 41 | < 4.70 | < 4.70 | –
C/C(=N\NC(N)=S)c1ccc2c(c1)nc(-c1ccoc1)n2C1CCCCC1 | > 100 | < 4.68 | 21 | < 4.60 | < 4.00 | < 4.00 | – | < 4.60 | 25 | < 4.60 | > 100 | < 4.60 | < 4.60 | –
COc1ccc(-c2nc3cc(/C(C)=N/NC(N)=S)ccc3n2C2CCCCC2)cc1 | – | < 4.41 | 39 | < 4.40 | – | 5.15 | – | < 4.40 | 40 | < 4.40 | 32 | < 4.40 | < 4.40 | < 4.40
C/C(=N\NC(N)=S)c1ccc2[nH]c(-c3ccccc3)nc2c1 | 32 | < 4.00 | ≥ 100 | < 4.00 | < 4.49 | 5.42 | < 4.49 | < 4.00 | > 100 | – | 32 | – | < 4.00 | < 4.00
